# DDE Tn7 FP inh = DD(E)-Tn7 binding inhibition, primary FP screen | 370,000 tested, 0.13% active | FP displacement of FITC-Tn7 peptide from fibrin DD(E); 0% = median of compound wells per plate | inhibition, % at 8.3 µM | AID 720508 | P02675;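 active = inhibition above the mean of compounds falling within the control limits plus 3 SD of them, cut at about 14% in these data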;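 note: 0% = plate median of compound wells and 100% = 10 µM Aha-Tn7 peptide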
#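 Assay system: Human clot-derived fibrin DD(E) complex | Buffer or medium: Tris/NaCl/CaCl2 buffer, pH 7.8 | Repeats: One replicate per compound | Benchmarks: Aha-Tn7 high control | Measure: % inhibition scaled between sample-field median and high-control FP | Schedule: 10 min plus 3 h, room temperature | Signal: Fluorescence polarization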
# TCR CD3 inh = blocks the human TCR-CD3 interaction; TAMRA-labeled TCR probe fluorescence, biochemical; inhibition, % at 9.4 µM; 360,000 tested, 0.37% active; in the data active = inhibition above about 19%;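 note: recombinant mutant TCR 2C K166C tagged with TAMRA read by polarization; 0% = receptor in buffer alone and 100% = receptor with positive control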
# HTRA1 inhibitor = inhibitors of human serine peptidase HTRA1; recombinant HTRA1, FP-rhodamine activity-based probe, fluorescence polarization; 340,000 tested, 0.5% active; inhibition, % at 5.96 µM; in the data active = inhibition above about 36%;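 note: 0% = enzyme with DMSO and 100% = wells lacking enzyme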
# SIAE inh = inhibitors of human sialic acid acetylesterase SIAE | AID 1053197 | SIAE FP-Rh probe binding, fluorescence polarization | 370,000 tested, 0.69% active | inhibition, % at 9.66 µM;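 active = inhibition above a cutoff: mean of compounds within the control limits plus 3 SD of those, cut at about 17% in these data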;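 note: 0% = plate median of compound wells and 100% = probe without SIAE protein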
# Target sequence (Q9HAT2 whole entry, looked up): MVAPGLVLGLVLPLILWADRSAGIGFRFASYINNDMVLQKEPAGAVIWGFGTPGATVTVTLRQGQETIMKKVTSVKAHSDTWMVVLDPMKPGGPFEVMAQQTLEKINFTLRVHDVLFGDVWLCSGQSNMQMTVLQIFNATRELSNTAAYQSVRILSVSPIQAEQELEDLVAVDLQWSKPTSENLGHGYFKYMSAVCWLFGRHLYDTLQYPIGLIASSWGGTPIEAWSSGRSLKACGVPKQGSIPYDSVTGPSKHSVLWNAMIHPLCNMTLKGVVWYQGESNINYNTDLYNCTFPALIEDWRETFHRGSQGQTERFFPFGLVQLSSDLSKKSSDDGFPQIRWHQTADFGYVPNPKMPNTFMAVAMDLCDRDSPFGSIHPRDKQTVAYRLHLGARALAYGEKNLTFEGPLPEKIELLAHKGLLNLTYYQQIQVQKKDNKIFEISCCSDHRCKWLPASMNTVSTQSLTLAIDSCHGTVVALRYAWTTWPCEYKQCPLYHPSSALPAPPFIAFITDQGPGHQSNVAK
# mABHD4 FP = inhibitors of mouse ABHD4. purified mABHD4, FP-Rh probe fluorescence polarization. inhibition, % at 8.92 µM. 370,000 tested, 0.54% active;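 active = inhibition exceeding the mean over every tested compound plus 3 SD, cut at about 30% in these data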;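 note: 0% = plate median of compound wells and 100% = S159A mutant with DMSO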
#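 Doses – 8.92 µM, single dose · Material – wild-type mouse ABHD4 protein · Replication – single well per compound (singlicate) · Measure – percent inhibition of probe binding, normalized to plate controls · Schedule – 45 min compound pre-incubation plus 60 min probe step, 25 °C · Detection – fluorescence polarization with parallel and perpendicular emission, 525/598 nm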
# Tn6 DDE FP = disrupts Tn6 cyclic peptide binding to fibrin D-Dimer-E complex; P02675; Fibrin DD(E) TRITC-Tn6 fluorescence polarization displacement; inhibition, % at 8.3 µM; 370,000 tested, 0.21% active; AID 720509;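 active = inhibition above a per-campaign cutoff: mean of compounds within control limits plus 3 SD, cut at about 15% in these data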;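 note: 0% = median of all compound wells on the plate and 100% = blocking peptide control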
# SIAE inh conf = confirmation of human SIAE inhibitors; 2,300 tested, 13% active; inhibition, % at 9.66 µM; shares compounds with SIAE inh; SIAE FP-Rh activity-based probe, fluorescence polarization; AID 1117263;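 active = mean inhibition of the replicates above the hit cutoff set in the primary screen, cut at about 17% in these data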;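 note: 0% = SIAE with DMSO and probe and 100% = probe without SIAE; inhibitors lower polarization as more probe stays unbound to SIAE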
# * marks the source's active call; other numbers are inactive results; . = not tested or not shown. An excerpt weighted towards active compounds, which were near 1.8% of everything screened.
SMILES,DDE Tn7 FP inh,TCR CD3 inh,HTRA1 inhibitor,SIAE inh,mABHD4 FP,Tn6 DDE FP,SIAE inh conf
CCN(CC)CCCNC(=O)CSc1nnc(-c2ccncc2)n1-c1ccc(OC)cc1,2.8,.,.,-1.0,-3.7,-5.4,.
O=Nc1c(O)[nH]c2ccc(F)cc12,-1.9,-1.6,15.3,22.6*,11.6,-1.6,21.9*
COc1cc(NC(=O)CSc2nc3ncnc(N)c3[nH]2)c(C(=O)O)cc1OC,1.7,-1.1,-2.6,17.8*,-5.0,7.1,0.5
O=C(CSc1nnc(-c2ccco2)o1)NC1CCCCCC1,2.8,5.3,-2.7,18.3*,4.7,-8.0,-1.5
CC(C)N1Cc2nnn(Cc3ccccc3)c2-c2cc(N3CCCC3)ccc2S1(=O)=O,-3.2,.,.,1.9,26.8,0.0,.
CC(C)(C)c1ccc(C(=O)NNc2cc(N3CCOCC3)nc(N3CCOCC3)n2)cc1,1.9,5.3,10.5,-3.2,1.5,-6.5,.
O=C(OCCN1CCN(C2CN(Cc3cn(Cc4ccc([N+](=O)[O-])cc4)nn3)S(=O)(=O)C2)CC1)c1cc2ccccc2o1 (stereo not drawn),-0.2,.,.,-1.1,8.5,-1.2,.
Cn1cc(/C=N/NC(=O)c2cc3cc(Br)ccc3o2)c2ccccc21,-4.7,-9.0,.,1.5,-5.5,-4.5,.
COc1cccc(NC(=O)c2ccccc2N2C(=O)C3C4C=CC(C5CC45)C3C2=O)c1 (stereo not drawn),5.5,0.3,-31.7,0.4,-7.4,-0.4,.
O=C(CSc1nc2ccccc2o1)N1N=C(c2cccs2)CC1c1ccc(F)cc1 (stereo not drawn),-3.2,3.1,-2.2,20.2*,-5.9,0.4,-5.0
C=CCNC(=O)c1ccc(-c2nc3ccccc3nc2-c2ccccc2)cc1,-8.8,3.0,-24.4,32.9*,-7.6,4.9,-1.3
CCN(CC)CCC(c1ccc2c(c1)OCO2)c1c(OC)cc(OC)c2ccc(=O)oc12 (stereo not drawn),6.4,3.3,3.6,2.5,1.4,-3.1,.
COCc1cc(N2CCNC[C@@H]2C)ccc1N1CCN(Cc2ccccc2)[C@H](C)C1,-3.5,-7.7,.,17.3*,9.3,-2.9,3.8
Cc1ccc(C2CC(c3cccs3)=NN2C(=O)CSc2nc3ccccc3o2)cc1 (stereo not drawn),3.6,0.1,-41.6,-2.6,-24.9,-7.8,.
COc1ccc(-c2nc(NC(=O)c3[nH]c(C)c(C(C)=O)c3C)sc2C)cc1,-3.6,2.6,-14.8,26.7*,4.5,-9.4,-2.4
CN(C)c1ccc(NC(=O)C2C3C=CC(C3)C2C(=O)O)cc1 (stereo not drawn),-7.1,32.7*,34.8,23.3*,34.5*,3.0,4.3
Nc1[nH]n(-c2ccccc2)c(=O)c1N=Nc1ccc(F)cc1,6.1,.,.,11.4,27.0,-5.1,.
CCCCN1CNC(=S)N(c2cc(C)ccc2C)C1,5.7,-1.0,6.8,0.7,-2.5,4.1,.
Cc1ccc(C)c(OCc2nc3ccccc3[nH]2)c1,1.1,1.8,-5.5,37.1*,-0.5,2.8,4.6
CCOC(=O)/C(=C\c1c[nH]c2ccccc12)NC(C)=O,1.5,-8.6,1.6,17.8*,5.0,-0.7,4.2
CCc1ccc(O)c(CNCCNCc2cc(CC)ccc2O)c1,3.7,-1.4,25.0,-2.5,20.1,1.7,.
COc1ccc(-c2csc(CCN3N=C(C)CC3=O)n2)cc1,1.9,3.9,-14.5,37.5*,2.2,-1.3,5.8
COc1ccc(S[C@]2(C(=O)N3CCOCC3)CC(=O)N(C(=O)/C=C/c3ccccc3)[C@@H]2c2ccc(OC)cc2)cc1,7.1,.,.,-0.9,-3.2,-0.6,.
COC(=O)[C@]12C[C@H](CC(=O)N3CCN(C(=O)c4ccco4)CC3)C(=O)N(CCc3ccc(OC)c(OC)c3)C1=C[C@H](C(C)(C)C)O[C@@H]2C,0.8,.,.,-3.3,3.4,4.8,.
CCOC(=O)C1=C(C)N=c2s/c(=C\c3ccc(OCC(=O)O)cc3)c(=O)n2C1c1ccccc1OC (stereo not drawn),1.8,-0.7,-17.8,-2.7,-11.8,-6.6,.
SMILES,DDE Tn7 FP inh,TCR CD3 inh,HTRA1 inhibitor,SIAE inh,mABHD4 FP,Tn6 DDE FP,SIAE inh conf
CCn1c(CCNC(=O)c2ccc(Cl)cc2)n[nH]c1=S,-3.9,-1.9,1.5,22.1*,2.2,3.9,-2.3
C/C(=N\Nc1nc2ccccc2[nH]1)c1ccc2c(c1)OCO2,0.8,6.0,19.2,10.1,24.0,-7.6,.
CCOC(=O)C(C)N1CC(=O)N(c2ccccc2)C1=O (stereo not drawn),-1.1,4.8,0.3,17.6*,-1.5,5.0,2.4
COc1ccc([C@@]23CCN=C2c2[nH]c4ccccc4c2CCN3)c(N)c1,0.4,.,.,19.0*,10.9,3.4,2.4
CCCCN=C(N)NC(=O)c1ccccc1,2.9,.,.,7.4,0.1,-1.6,.
O=C(N[C@H](C(=O)N1CCC[C@H]1C(=O)NC1CCCC1)C1CCCCC1)c1ccco1,-0.1,1.0,.,-4.7,-4.5,1.4,.
CC(=O)NNc1cc(N2CCOCC2)nc(N2CCOCC2)n1,-4.2,12.9,6.8,25.4*,10.2,3.2,0.0
Cc1cccc(C)c1OCc1nc2ccccc2[nH]1,-0.6,-9.3,2.1,-7.1,5.6,-4.5,.
Cc1ccc(CN2CCCCC(NC(=O)c3ccc(COc4ccccc4)cc3)C2=O)cc1 (stereo not drawn),0.2,.,.,-5.6,-13.8,-2.2,.
O=S(=O)(c1ccc(F)cc1)N1CCN(Cc2cc3c(cc2Br)OCCO3)CC1,8.8,0.6,-11.2,4.8,-19.2,0.3,.
COC(=O)[C@]12C[C@H](CC(=O)NCCCCc3ccccc3)C(=O)N(CCC3=CCCCC3)C1=C[C@H](C1CCCC1)O[C@@H]2C,1.6,.,.,1.9,3.0,1.3,.
COc1cccc(CNC(=O)Cn2c(-c3ccccc3)cc(C(C)=O)c2C)c1OC,0.2,.,.,-3.1,-4.9,-1.0,.
N#Cc1cccc(NC(=O)Nc2cccs2)c1,-2.9,-11.8,0.2,10.4,-2.8,-3.5,.
CC1(C)CC(=O)C2=C(C1)NC1=C(C(=O)c3ccccc31)C2c1ccc(Cl)cc1 (stereo not drawn),2.6,-1.0,8.0,30.0*,26.9,-1.9,13.6
Cc1ccc(-n2c3c(cc(C(=O)NCCCN4CCOCC4)c2=O)C(=O)CC(C)(C)C3)cc1,-1.8,1.7,3.6,18.9*,0.2,-2.2,-0.6
C=CC[C@H]1c2ccccc2[C@H]2N3N=Cc4ccccc4[C@H]3[C@H](CCCC)C(=O)N2N1C(=O)c1ccccc1,0.1,.,.,3.3,1.6,-4.5,.
Nc1nc2c(ncn2[C@@H]2O[C@H](C(=O)N[C@H](Cc3ccccc3)C(=O)NCc3ccc4c(c3)OCO4)[C@@H](O)[C@H]2O)c(=O)[nH]1,-1.7,1.5,.,3.7,2.0,7.8,.
Cc1cc2ccccn2c1C(=O)c1ccc(S(=O)(=O)N(C)C)cc1,0.9,-4.1,-6.1,18.9*,-3.7,5.1,0.8
Cc1nc(NS(=O)(=O)c2ccccc2)sc1NC(=O)Nc1ccc(Cl)cc1,2.0,-10.2,3.5,17.6*,17.9,-2.3,27.3*
Oc1ccccc1N=Nc1nc(-c2ccccc2)c(-c2ccccc2)[nH]1,3.2,-0.3,13.5,17.3*,10.4,-21.0,-3.1

# From PubChem
